Screening results from PubChem BioAssay.
A selection: hits, their analogues and other compounds. The true share with any hit is near 3.7%.
AHR act: AHR activators, primary screen, cell-based, luminescence, luciferase reporter, human | Aryl hydrocarbon receptor (Homo sapiens), P35869 | AHR-responsive luciferase reporter cells | activation, % at 5 µM | 320,000 tested, 2.5% active | AID 2796, 2010; in the data active means activation above about 47%;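 further: 0% = vehicle wells and 100% = reference agonist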
FXN GAA850 act: FXN promoter activators, primary screen, cell-based, luciferase luminescence, HEK293 lucGAA850. activation, % at 6 µM. HEK293 lucGAA850 FXN promoter luciferase reporter, 24 h; percent of 10 µM SAHA response. AID 540364, 2011. 360,000 tested, 0.56% active;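 active means activation above the average of all compounds screened plus 3 SD, cutoff fixed separately per campaign, cut at about 7.5% in these data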;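 further: 0% = DMSO wells and 100% = 10 µM SAHA wells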
GASC-1 inh: inhibitors of GASC-1 histone demethylase, primary screen, biochemical, fluorescence, DELFIA europium; inhibition, % at 2.35 µM; GST-JMJD2C(1-420) H3K9me3 demethylation; 330,000 tested, 0.069% active; Lysine-specific demethylase 4C (Homo sapiens), Q9H3R0; AID 2099, 2009;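 active means more than half of a compound's replicate wells show inhibition beyond 50%, single wells judged on their own value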;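 further: signal counts dimethyl H3K9 product captured on neutravidin plate; 0% = median of DMSO wells and 100% = 0.3 times that DMSO median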
Target sequence (Q9H3R0 1-420 limits assumed): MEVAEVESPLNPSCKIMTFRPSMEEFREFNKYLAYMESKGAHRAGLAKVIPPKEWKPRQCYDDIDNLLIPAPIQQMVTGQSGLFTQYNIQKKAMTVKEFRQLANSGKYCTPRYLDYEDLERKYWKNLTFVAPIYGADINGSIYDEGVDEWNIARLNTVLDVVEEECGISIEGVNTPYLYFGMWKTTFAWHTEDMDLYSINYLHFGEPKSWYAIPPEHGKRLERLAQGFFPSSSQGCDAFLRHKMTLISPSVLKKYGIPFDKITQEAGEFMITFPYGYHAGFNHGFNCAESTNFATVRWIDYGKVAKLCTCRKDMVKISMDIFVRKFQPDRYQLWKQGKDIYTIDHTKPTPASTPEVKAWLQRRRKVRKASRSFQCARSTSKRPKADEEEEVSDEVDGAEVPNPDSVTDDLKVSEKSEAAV
SR-BI HDL uptake: inhibitors of SR-BI mediated HDL lipid uptake, primary screen, ldlA[mSR-BI] cells, fluorescence, single point | inhibition, % at 12.5 µM | Scavenger receptor class B member 1 (Mus musculus), Q61009 | ldlA[mSR-BI] CHO cells, DiI-HDL uptake fluorescence, 3 h | 320,000 tested, 0.96% active;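 active means mean replicate inhibition of at least 70% and a set share of replicates each scoring 70 or more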;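 further: 0% = median of neutral control wells and 100% = median of positive control wells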
SR-BI uptake up: activators of SR-BI mediated DiI-HDL uptake, primary screen, ldlA[mSR-BI] CHO cells, DiI fluorescence. 320,000 tested, 0.096% active. activation, % at 12.5 µM. 3 h; 100 = double the neutral-control signal;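 active means mean replicate activation of at least 60% and every replicate at or above 60%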;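 further: 0% = median plate neutral-control signal and 100% = twice that signal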
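Assay system: LDL receptor-deficient CHO ldlA cells overexpressing murine SR-BI / Medium: BSA-supplemented, HEPES-buffered Ham's F12, pH 7.4 / Probe or stimulus: DiI-labelled HDL at 10 µg/mL final / Timing: compound with DiI-HDL co-incubation, 3 h at 37 °C / Technique: bottom-read cell fluorescence after medium removal, ex 550/em 595 nm / Measure: HDL uptake via cellular fluorescence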
* hit, by the source's call; ? = inconclusive; · = not tested or not shown.

SMILES	AHR act	FXN GAA850 act	GASC-1 inh	SR-BI HDL uptake	SR-BI uptake up
COc1ccc2c(C)c(C(=O)NCC(C)O)oc2c1OC (stereo not drawn)	18	0	-18	-8	8
COc1ccc(NC(=O)c2cccc(S(=O)(=O)N3CCc4ccccc43)c2)cn1	7	-2	2	16	-16
Cc1cccc2cc(-c3nc4c(C)cccn4c3NCc3ccco3)c(=O)[nH]c12	28	-3	4	-8	8
Cc1cccc(-n2cc(-c3ccc([N+](=O)[O-])cc3)[nH]c2=S)c1	25	2	5	21	-21
Oc1[nH]c2ccccc2c1N=Nc1cccc(Cl)c1	41	7	-2	8	-8
O=C(NC1CCN(Cc2ccc3ccccc3c2)CC1)c1ccccc1	4	0	5	·	·
Cc1cnc(=O)[nH]c1SCC(=O)c1ccc(F)cc1	33	3	-11	42	-42
O=C(NCC(c1ccco1)N1CCCCC1)c1cccc(NS(=O)(=O)c2ccc(Br)cc2)c1 (stereo not drawn)	2	-1	108	-7	7
CC(=O)N1CCN(S(=O)(=O)c2cccc(C(=O)Nc3ccc4c(c3)OCO4)c2)CC1	12	1	0	-1	1
COCCn1nnnc1CN(Cc1ccco1)Cc1cc2cc3c(cc2[nH]c1=O)OCO3	72*	2	-36	-9	9
O=C1NC(c2ccc(Br)cc2)Nc2sc3c(c21)CCC3 (stereo not drawn)	77*	-1	-2	14	-14
CCOc1cc(/C=C2/C(=N)N3C=CSC3=NC2=O)ccc1OCCCOc1ccccc1C	12	0	4	102*	-102
COc1cc(NC(=O)c2ccccc2F)c(OC)cc1NC(=O)CN1CCOCC1	51*	2	4	24	-24
O=C(NCc1ccccc1)C(=O)NCC1OCCN1C(=O)c1ccc(Cl)cc1 (stereo not drawn)	0	2	6	13	-13
Cc1cc(C(=O)Cn2cncn2)c(C)n1CCc1ccc(F)cc1	60*	-2	2	34	-34
CCCC(=O)C1=C(N2CCCCC2)CC(C)(C)C(C(=O)OC)C1=O (stereo not drawn)	0	1	-11	-33	33
Cn1cc(C(=O)N/N=C/c2cccs2)c2ccccc21	109*	6	-6	17	-17
O=C(Nc1nc2ccccc2[nH]1)c1ccc(OC(F)F)cc1	-3	-1	-7	5	-5
Cc1ccccc1NC(=O)c1sc2nc(N3CCOCC3)c3c(c2c1N)CCCC3	-4	3	?	69	-69
N#Cc1ccc(C(=O)NC2CCCCCCC2)cc1	5	4	2	·	·
CCOC(=O)c1c(C)n(C)c2ccc(OC)c(NC(=O)CCN3CCC(Cc4ccccc4)CC3)c12	66*	0	5	22	-22
COc1ccc(C)cc1S(=O)(=O)N1c2ccc(C)cc2C2CN(C)CCC21 (stereo not drawn)	·	1	·	-17	17
O=C(NC(=S)NNC(=O)c1ccccc1O)c1ccc([N+](=O)[O-])cc1	1	-1	9	106*	-106
COc1cc(-c2cc(C(=O)Nc3ccc(O)cc3)c3ccccc3n2)cc(OC)c1OC	18	-3	1	·	·
O=C1Nc2ccccc2O/C1=C\c1ccccc1	61*	3	1	27	-27
SMILES	AHR act	FXN GAA850 act	GASC-1 inh	SR-BI HDL uptake	SR-BI uptake up
C/C(=N\O)c1noc(C)c1C(=O)Nc1nccs1	50*	1	7	3	-3
COc1ccc(-c2c(C#CC(C)(C)O)c3ccccc3n2C)cc1	13	0	25	38	-38
COc1cccc(S(=O)(=O)N(C)C[C@H]2OCc3cnnn3CCCC(=O)N([C@H](C)CO)C[C@@H]2C)c1	·	-2	·	·	·
O=C1N=C(N2CCCCC2)S/C1=C\c1ccc(Cl)cc1	30	3	4	-22	22
C/C(O)=C(/C=Nc1ccccc1)C(=O)Nc1ccccc1	48*	2	-7	2	-2
O=C(/C=C/c1ccco1)NC(=S)Nc1ccccc1N1CCCC1	65*	2	-13	19	-19
Cc1cc(C)c2nc(-c3ccccn3)cc(C(=O)N3CCCC3)c2c1	56*	3	-1	2	-2
Cc1nnsc1C(=O)N/N=C/c1ccc2ccccc2c1O	24	-11	24	126*	-126
COc1ccc(Nc2nc(OC)nc(N3CCOCC3)n2)cc1	51*	3	10	-12	12
CC(/C=C/c1ccccc1)=N\Nc1nc(-c2ccccc2)cs1	1	-2	-2	-16	16
Oc1c(Cl)cc(Cl)cc1/C=N/NC(=S)NC1CC2C=CC1C2 (stereo not drawn)	27	0	5	98*	-98
CCCn1c(NC(=O)c2ccc(F)cc2)nc2ccccc21	53*	3	-7	53	-53
COc1ccc(/C=N/NC(=O)Cc2cccs2)cc1	12	6	0	-7	7
COC(=O)c1ccc(C(=O)OC)c(NC(=O)Nc2ccc3c(c2)OCO3)c1	13	1	36	-9	9
Cc1cc(=O)oc2cc(NC(=O)c3ccccc3Cl)ccc12	63*	5	9	6	-6
COCCSc1ccccc1C(=O)N1CCN(Cc2ccccc2)CC1	4	-1	-1	-9	9
CCOc1ccc(NC(=O)CC2S/C(=N/N=C3CCCCCC3)NC2=O)cc1 (stereo not drawn)	3	2	3	-4	4
CCOC(=O)c1c(C)[nH]c2cc(Br)c(OC)cc12	51*	4	-14	15	-15
CC1(OC(=O)C2CCCC2)C(=O)C=C2C=C(c3ccsc3)N(C(CO)CO)C=C2C1=O (stereo not drawn)	2	3	-1	-17	17
CCOC(=O)C1CCCN(C(=O)c2cc3cc(F)ccc3[nH]2)C1 (stereo not drawn)	50*	0	-10	·	·
O=C(N/N=C1\C/C(=N\NC(=O)c2ccncc2)c2ccccc21)c1ccncc1	56*	0	-41	12	-12
CN(NC(=O)C(C)(C)C)c1nc(-c2ccccc2)nnc1C(F)(F)F	1	2	5	-14	14
Nc1[nH]n(-c2ccccc2)c(=O)c1N=Nc1ccccc1	33	5	15	·	·
